Key:
Pseudomonas aeruginosa [1] = assay: Antibacterial activity against Pseudomonas aeruginosa isolate 912 after 18 hrs by broth microdilution method; assay type: functional; conditions: isolate 912, 18 h
In short: (§1)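 Broth microdilution per CLSI in cation-adjusted Mueller-Hinton broth. 100 µL inoculum (~10^6 cfu/mL in CaMHB) mixed with 100 µL CaMHB containing compound, 0 to 128 µM. Incubated 18 h at 37 °C. MIC taken as the lowest concentration with no visible growth. Polymyxin B served as positive control. Isolates were stored at -80 °C in tryptone soy broth with 20% glycerol.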

Pseudomonas aeruginosa [2] = assay: Antibacterial activity against Pseudomonas aeruginosa isolate M146201 after 18 hrs by broth microdilution method; assay type: functional; conditions: isolate M146201, 18 h; in short: as §1
Acinetobacter baumannii [3] = assay: Antibacterial activity against Acinetobacter baumannii ATCC 19606 after 18 hrs by broth microdilution method; assay type: functional; conditions: ATCC 19606 = CIP 70.34 = JCM 6841, 18 h; in short: as §1
Acinetobacter baumannii [4] = assay: Antibacterial activity against Acinetobacter baumannii ATCC 19606 col10 after 18 hrs by broth microdilution method; assay type: functional; conditions: ATCC 19606 = CIP 70.34 = JCM 6841 col10, 18 h; in short: as §1
Acinetobacter baumannii [5] = assay: Antibacterial activity against Acinetobacter baumannii isolate 07AC-336 after 18 hrs by broth microdilution method; assay type: functional; conditions: isolate 07AC-336, 18 h; in short: as §1
Acinetobacter baumannii [6] = assay: Antibacterial activity against Acinetobacter baumannii ATCC 17978 col10 after 18 hrs by broth microdilution method; assay type: functional; conditions: ATCC 17978 col10, 18 h; in short: as §1
Klebsiella pneumoniae [7] = assay: Antibacterial activity against Klebsiella pneumoniae isolate M320445 after 18 hrs by broth microdilution method; assay type: functional; conditions: isolate M320445, 18 h; in short: as §1
Klebsiella pneumoniae [8] = assay: Antibacterial activity against Klebsiella pneumoniae isolate 1 after 18 hrs by broth microdilution method; assay type: functional; conditions: isolate 1, 18 h; in short: as §1
Klebsiella pneumoniae [9] = assay: Antibacterial activity against Klebsiella pneumoniae isolate 224-11-C after 18 hrs by broth microdilution method; assay type: functional; in short: as §1
Klebsiella pneumoniae [10] = assay: Antibacterial activity against Klebsiella pneumoniae isolate 248-33-D after 18 hrs by broth microdilution method; assay type: functional; in short: as §1
Staphylococcus aureus [11] = assay: Antibacterial activity against methicillin-resistant Staphylococcus aureus ATCC 43300 after 18 hrs by broth microdilution method; assay type: functional; conditions: ATCC 43300, 18 h; in short: as §1
Staphylococcus aureus [12] = assay: Antibacterial activity against vancomycin-intermediate Staphylococcus aureus ATCC 700698 after 18 hrs by broth microdilution method; assay type: functional; conditions: ATCC 700698, 18 h; in short: as §1
Staphylococcus aureus [13] = assay: Antibacterial activity against vancomycin-resistant Staphylococcus aureus ATCC 700699 after 18 hrs by broth microdilution method; assay type: functional; conditions: ATCC 700699, 18 h; in short: as §1
[14] = Selectivity index, ratio of CC50 for human HepG2 cells in presence of 1% FBS to MIC for Pseudomonas aeruginosa QLD PSA 1; assay type: toxicity; conditions: read-out: Selectivity Index
In short: (§2)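 Selectivity index is CC50 (1% FBS) divided by MIC. […] They then got compound at 300 to 0.14 µM (3-fold steps) for 24 h at 37 °C, 5% CO2. Resazurin (10 µM, 2 h) was read at ex/em 560/590 in duplicate wells. For MIC, CLSI broth microdilution was run in CaMHB with ~10^6 cfu/mL inoculum and 0–128 µM compound.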

[15] = Selectivity index, ratio of CC50 for human HepG2 cells in presence of 1% FBS to MIC for Pseudomonas aeruginosa isolate 912; assay type: toxicity; conditions: read-out: Selectivity Index; in short: as §2
[16] = Selectivity index, ratio of CC50 for human HepG2 cells in presence of 1% FBS to MIC for Pseudomonas aeruginosa isolate 19147nm; assay type: toxicity; conditions: read-out: Selectivity Index; in short: as §2
[17] = Selectivity index, ratio of CC50 for human HepG2 cells in presence of 1% FBS to MIC for Acinetobacter baumannii ATCC 19606; assay type: toxicity; conditions: read-out: Selectivity Index
[18] = Selectivity index, ratio of CC50 for human HepG2 cells in presence of 1% FBS to MIC for Acinetobacter baumannii ATCC 17978; assay type: toxicity; conditions: read-out: Selectivity Index
[19] = Selectivity index, ratio of CC50 for human HepG2 cells in presence of 1% FBS to MIC for Acinetobacter baumannii ATCC 19606 col10; assay type: toxicity; conditions: read-out: Selectivity Index
[20] = Selectivity index, ratio of CC50 for human HepG2 cells in presence of 1% FBS to MIC for Acinetobacter baumannii ATCC 17978 col10; assay type: toxicity; conditions: read-out: Selectivity Index
[21] = Selectivity index, ratio of CC50 for human HepG2 cells in presence of 1% FBS to MIC for Klebsiella pneumoniae isolate 1; assay type: toxicity; conditions: read-out: Selectivity Index
[22] = Selectivity index, ratio of CC50 for human HepG2 cells in presence of 1% FBS to MIC for methicillin-resistant Staphylococcus aureus ATCC 43300; assay type: toxicity; conditions: read-out: Selectivity Index; in short: as §2
[23] = Selectivity index, ratio of CC50 for human HepG2 cells in presence of 1% FBS to MIC for Klebsiella pneumoniae isolate 224-11-C; assay type: toxicity; conditions: read-out: Selectivity Index
[24] = Selectivity index, ratio of CC50 for human HepG2 cells in presence of 1% FBS to MIC for Klebsiella pneumoniae isolate 248-33-D; assay type: toxicity; conditions: read-out: Selectivity Index
[25] = Selectivity index, ratio of CC50 for human HepG2 cells in presence of 1% FBS to MIC for Escherichia coli N2381; assay type: toxicity; conditions: read-out: Selectivity Index
[26] = Selectivity index, ratio of CC50 for human HepG2 cells in presence of 1% FBS to MIC for Escherichia coli N4149; assay type: toxicity; conditions: read-out: Selectivity Index
[27] = Selectivity index, ratio of CC50 for human HepG2 cells in presence of 1% FBS to MIC for vancomycin-resistant Enterococcus faecium ATCC 700221; assay type: toxicity; conditions: read-out: Selectivity Index; in short: as §2
[28] = Selectivity index, ratio of CC50 for human HepG2 cells in presence of 1% FBS to MIC for vancomycin-intermediate Staphylococcus aureus ATCC 700698; assay type: toxicity; conditions: read-out: Selectivity Index; in short: as §2
[29] = Selectivity index, ratio of CC50 for human HepG2 cells in presence of 1% FBS to MIC for vancomycin-resistant Staphylococcus aureus ATCC 700699; assay type: toxicity; conditions: read-out: Selectivity Index; in short: as §2
[30] = test system: Mycobacterium tuberculosis; assay: Antimycobacterial activity against Mycobacterium tuberculosis H37Rv ATCC 25618 after 7 days by resazurin dye based assay; assay type: functional; conditions: H37Rv ATCC 25618, 168 h
In short: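 H37Rv grown at 37 °C in 7H9 with 10% ADC, 0.5% glycerol and 0.02% tyloxapol. Compounds serially diluted in water, 0 to 10 µM, in triplicate. Culture adjusted to OD600 0.001 and incubated 7 days at 37 °C. Resazurin (0.05% w/v) added for 4-24 h and fluorescence read at 590 nm. MIC is the lowest concentration giving complete growth inhibition versus untreated. Rifampicin served as control.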

[31] = Selectivity index, ratio of CC50 for human HepG2 cells in presence of 1% FBS to MIC for Mycobacterium tuberculosis H37Rv ATCC 25618; assay type: toxicity; conditions: read-out: Selectivity Index
[32] = Cytotoxicity against human HepG2 cells after 24 hrs in presence of 1% FBS by resazurin dye based assay; assay type: cell-based
In short: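 HepG2 cells seeded at 4000/well in DMEM with 1% FBS and allowed to attach for 24 h at 37 °C, 5% CO2. Compounds added from 300 to 0.14 µM in 3-fold steps and incubated 24 h. 10 µM resazurin added for 2 h, fluorescence read at ex/em 560/590. Percent viability computed relative to untreated and negative controls, duplicate wells.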

Compound | MIC (Pseudomonas aeruginosa [1]) | MIC (Pseudomonas aeruginosa [2]) | MIC (Acinetobacter baumannii [3]) | MIC (Acinetobacter baumannii [4]) | MIC (Acinetobacter baumannii [5]) | MIC (Acinetobacter baumannii [6]) | MIC (Klebsiella pneumoniae [7]) | MIC (Klebsiella pneumoniae [8]) | MIC (Klebsiella pneumoniae [9]) | MIC (Klebsiella pneumoniae [10]) | MIC (Staphylococcus aureus [11]) | MIC (Staphylococcus aureus [12]) | MIC (Staphylococcus aureus [13]) | selectivity ratio [14] | selectivity ratio [15] | selectivity ratio [16] | selectivity ratio [17] | selectivity ratio [18] | selectivity ratio [19] | selectivity ratio [20] | other results
Cc1ccc2c(c1)-c1ccccc1[I+]2 | 9 µM | 36 µM | 18 µM | 9 µM | 18 µM | 1.1 µM | 72 µM | > 72 µM | > 72 µM | 72 µM | 9 µM | 18 µM | 18 µM | 1 | 4.2 | 4.2 | 2.2 | 4.2 | 4.2 | 33 | selectivity ratio [21]: > 0.52; selectivity ratio [22]: 4.2; selectivity ratio [23]: > 0.52; selectivity ratio [24]: 0.52; selectivity ratio [25]: 0.52; selectivity ratio [26]: > 0.52; selectivity ratio [27]: 8.3; selectivity ratio [28]: 2.2; selectivity ratio [29]: 2.2; MIC [30]: 0.57 µM; selectivity ratio [31]: 66; CC50 at 24 h [32]: 37.5 µM
Cc1cccc2c1-c1ccccc1[I+]2 | 1.1 µM | 2.3 µM | 2.3 µM | 2.3 µM | 2.2 µM | 0.57 µM | 36 µM | 72 µM | > 72 µM | > 72 µM | 36 µM | 36 µM | 36 µM | 0.58 | 2.3 | 4.6 | 1.2 | 2.3 | 1.2 | 4.6 | selectivity ratio [21]: 0.04; selectivity ratio [22]: 0.07; selectivity ratio [23]: > 0.04; selectivity ratio [24]: > 0.04; selectivity ratio [25]: 0.14; selectivity ratio [26]: > 0.04; selectivity ratio [27]: 1.2; selectivity ratio [28]: 0.07; selectivity ratio [29]: 0.07; MIC [30]: 0.14 µM; selectivity ratio [31]: 19; CC50 at 24 h [32]: 2.6 µM
Clc1cccc2c1-c1ccccc1[I+]2 | < 0.27 µM | 0.54 µM | < 0.27 µM | < 0.27 µM | < 0.27 µM | < 0.27 µM | 8.6 µM | 8.6 µM | 8.6 µM | 8.6 µM | 1.1 µM | 2.3 µM | 1.1 µM | 1.2 | < 2.4 | < 2.4 | < 2.4 | < 2.4 | < 2.4 | < 2.4 | selectivity ratio [21]: 0.08; selectivity ratio [22]: 0.61; selectivity ratio [23]: 0.08; selectivity ratio [24]: 0.08; selectivity ratio [25]: 1.2; selectivity ratio [26]: 1.2; selectivity ratio [27]: < 2.4; selectivity ratio [28]: 0.29; selectivity ratio [29]: 0.61; MIC [30]: 0.28 µM; selectivity ratio [31]: 2.4; CC50 at 24 h [32]: 0.66 µM
c1ccc2c(c1)[I+]c1ccccc1-2 | 4.7 µM | 9.3 µM | 9.3 µM | 4.7 µM | 19 µM | 0.58 µM | 37 µM | 75 µM | 75 µM | 37 µM | 4.7 µM | 19 µM | 19 µM | 3.1 | 6.3 | 13 | 3.1 | 13 | 6.3 | 50 | selectivity ratio [21]: 0.78; selectivity ratio [22]: 6.3; selectivity ratio [23]: 0.78; selectivity ratio [24]: 0.78; selectivity ratio [25]: 0.78; selectivity ratio [26]: 0.78; selectivity ratio [27]: 6.3; selectivity ratio [28]: 1.6; selectivity ratio [29]: 1.6; MIC [30]: 0.3 µM; selectivity ratio [31]: 96; CC50 at 24 h [32]: 29.2 µM
COc1cccc2c1-c1ccccc1[I+]2 | 70 µM | > 70 µM | 35 µM | 17 µM | 70 µM | 35 µM | 70 µM | > 70 µM | > 70 µM | > 70 µM | 35 µM | 35 µM | 35 µM | > 0.55 | 0.55 | 0.55 | 1.1 | 1.1 | 2.2 | 1.1 | selectivity ratio [21]: > 0.55; selectivity ratio [22]: 1.1; selectivity ratio [23]: > 0.55; selectivity ratio [24]: > 0.55; selectivity ratio [25]: 0.55; selectivity ratio [26]: > 0.55; selectivity ratio [27]: 4.4; selectivity ratio [28]: 1.1; selectivity ratio [29]: 1.1; MIC [30]: 4.4 µM; selectivity ratio [31]: 8.8; CC50 at 24 h [32]: 38.3 µM
Fc1cccc2c1-c1ccccc1[I+]2 | 4.5 µM | 1.1 µM | 0.56 µM | 0.56 µM | 1.1 µM | < 0.28 µM | 9 µM | 9 µM | 9 µM | 9 µM | 2.2 µM | 2.2 µM | 2.2 µM | 1 | 1 | < 16 | 8.2 | 8.2 | 8.2 | < 16 | selectivity ratio [21]: 0.51; selectivity ratio [22]: 2.1; selectivity ratio [23]: 0.51; selectivity ratio [24]: 0.51; selectivity ratio [25]: 4.2; selectivity ratio [26]: 4.2; selectivity ratio [27]: 8.2; selectivity ratio [28]: 2.1; selectivity ratio [29]: 2.1; MIC [30]: 0.29 µM; selectivity ratio [31]: 16; CC50 at 24 h [32]: 4.6 µM

Reference: ChEMBL document CHEMBL4145448, “Broad activity of diphenyleneiodonium analogues against Mycobacterium tuberculosis, malaria parasites and bacterial pathogens” (Eur J Med Chem, 2018)
